{
  "source": "ChEMBL document CHEMBL4513216",
  "about": "“Probing the Open Global Health Chemical Diversity Library for Multistage-Active Starting Points for Next-Generation Antimalarials” (ACS Infect Dis, 2020)",
  "data": [
    {"assay": "Toxicity liver stage against HepG2, at 10uM", "type": "cell-based", "set-up": "test concentration 10 uM, cell line HepG2-A16-CD81EGFP", "conditions": "human, HepG2-A16-CD81EGFP cells; read-out: INHIBITION", "outline": "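Uninfected HepG2-A16-CD81EGFP cells, 3 × 10^3 per well, 1536-well, plated on prespotted compound at 10 μM final, parasite-free screening media added to match infected plates; puromycin 10 μM positive, DMSO 0.5% negative; run in parallel with 48 h PbLuc assay at 37 °C, 5% CO2; viability by CellTiter-Glo luminescence, normalized to controls.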", "units": {"cytotoxicity at 10 µM": "%"}, "values": [
      {"smiles": "CNC(=O)CN([C@H]1C[C@H]2CCOC[C@H]2C1)S(=O)(=O)c1ccccc1", "cytotoxicity at 10 µM": -1.63},
      {"smiles": "OC[C@H]1CN2CCN(c3ccccn3)C[C@@H]2[C@@H]1c1ccccc1", "cytotoxicity at 10 µM": -0.0603},
      {"smiles": "CSc1ccc(C(=O)N2CC(=O)N(Cc3cccs3)CC(O)C2)cc1", "note": "(configuration not stated)", "cytotoxicity at 10 µM": 2.31},
      {"smiles": "COCCn1ccc2c(NC(=O)C(C)C)cccc21", "cytotoxicity at 10 µM": 1.01},
      {"smiles": "O=C(Nc1cc(C(F)(F)F)ccc1Cl)c1ccc(N2CCOCC2)nn1", "cytotoxicity at 10 µM": -9.89},
      {"smiles": "Cc1cc2cc(CNC(=O)c3cnn4c3OCCC4)ccc2[nH]1", "cytotoxicity at 10 µM": 6.59},
      {"smiles": "CCOc1ccc(NC(=O)CN2CCN(c3nccn3C)CC2)cc1", "cytotoxicity at 10 µM": 4.05},
      {"smiles": "O=C(NCC(Cc1cccc(F)c1)N1CCCC1=O)c1ccccc1", "note": "(configuration not stated)", "cytotoxicity at 10 µM": -12.2},
      {"smiles": "O=C(CCn1ccc2cc(Br)ccc21)NCc1ccc(C(=O)O)cc1", "cytotoxicity at 10 µM": -11.8},
      {"smiles": "Cc1noc(C)c1CN1CCCC2(CCN(C(=O)CC3CC3)C2)C1", "note": "(configuration not stated)", "cytotoxicity at 10 µM": 7.71},
      {"smiles": "Cc1cccnc1NC(=O)C(C)Cn1nc(C(F)(F)F)cc1C", "note": "(configuration not stated)", "cytotoxicity at 10 µM": 5.89},
      {"smiles": "Cn1ccnc1CNC(=O)CC1CCCCO1", "note": "(configuration not stated)", "cytotoxicity at 10 µM": 1.24},
      {"smiles": "CNC(=O)C1CN(C(=O)c2ccccc2)Cc2cn(C)nc21", "note": "(configuration not stated)", "cytotoxicity at 10 µM": -1.5},
      {"smiles": "Cc1ccc(CN2CCC(c3cnccn3)CC2)s1", "cytotoxicity at 10 µM": -0.64},
      {"smiles": "Cc1cccc(CN2CCC(c3nnsc3S(C)(=O)=O)CC2)c1", "cytotoxicity at 10 µM": 1.86},
      {"smiles": "CC(C)N1CCC(Cc2cncc(-c3cccc(C(=O)O)c3)n2)CC1", "cytotoxicity at 10 µM": -20.8},
      {"smiles": "Cc1cc(-c2cnn(CCNC(=O)c3cc[nH]n3)c2C2CC2)on1", "cytotoxicity at 10 µM": -13.6},
      {"smiles": "O=S(=O)(c1ccccc1)N1CCCC1c1cc[nH]n1", "note": "(configuration not stated)", "cytotoxicity at 10 µM": -6.58},
      {"smiles": "COc1cc2c(nn1)CCN(Cc1ncc(C(C)(C)C)o1)C2", "cytotoxicity at 10 µM": -6.44},
      {"smiles": "CN(CC(C)(CO)CO)C(=O)Nc1cc(F)cc(F)c1", "cytotoxicity at 10 µM": 0.669},
      {"smiles": "CCCc1noc(C(C)N2CCN(CCn3ccccc3=O)CC2)n1", "note": "(configuration not stated)", "cytotoxicity at 10 µM": 5.6},
      {"smiles": "Cc1cnc(N2CCN(C(C)C(N)=O)CC2)nc1", "note": "(configuration not stated)", "cytotoxicity at 10 µM": 0.399},
      {"smiles": "COc1cc2c(cc1OC)CN(C(=O)NCC1CCCO1)CC2", "note": "(configuration not stated)", "cytotoxicity at 10 µM": -16},
      {"smiles": "NCC(CO)Cc1ccc(OC(F)(F)F)cc1", "note": "(configuration not stated)", "cytotoxicity at 10 µM": 8.65},
      {"smiles": "CN(C)C1CCN(C(=O)C2SCCc3ccccc32)CC1", "note": "(configuration not stated)", "cytotoxicity at 10 µM": -4.67},
      {"smiles": "O=S(=O)(CCN1CCN(c2ccccc2O)CC1)c1ccc(Br)cc1", "cytotoxicity at 10 µM": 10.7},
      {"smiles": "Cc1cc(C2CCCN2Cc2ccc(S(=O)(=O)N3CCCC3)o2)on1", "note": "(configuration not stated)", "cytotoxicity at 10 µM": -11.9},
      {"smiles": "CC(=O)N1CCN(C(=O)NCc2ccccc2Cn2ccnc2)CC1", "cytotoxicity at 10 µM": 0.243},
      {"smiles": "CC(C)(O)CN1CCN(C(=O)c2cccn2Cc2ccncc2)CC1", "cytotoxicity at 10 µM": -2.59},
      {"smiles": "CCN(Cc1ccc2c(c1)OCO2)C(=O)c1ccc(=O)n(C)c1", "cytotoxicity at 10 µM": 15.9},
      {"smiles": "Cn1ccnc1COc1ccc(COC(=O)C2CCCO2)cc1", "note": "(configuration not stated)", "cytotoxicity at 10 µM": -1.39},
      {"smiles": "O=C(CS(=O)(=O)C1CCCC1)NC1CCc2nccn2C1", "note": "(configuration not stated)", "cytotoxicity at 10 µM": -17},
      {"smiles": "Cc1nnc(CN(C)CCOc2cccc(Cl)c2)o1", "cytotoxicity at 10 µM": 12.8},
      {"smiles": "CCn1c(C)cc(C(=O)NCc2cccc(NS(C)(=O)=O)c2)c1C", "cytotoxicity at 10 µM": -2.6},
      {"smiles": "CC(C)N(CCNC(=O)c1ccc(S(=O)(=O)NC2CC2)cc1)C(C)C", "cytotoxicity at 10 µM": -65.8},
      {"smiles": "CN(C)CCN(Cc1ccccn1)C(=O)Nc1cccc(F)c1", "cytotoxicity at 10 µM": 8.94},
      {"smiles": "O=C1OCCN1c1cccc(CNS(=O)(=O)Cc2ccc(F)cc2)c1", "cytotoxicity at 10 µM": 4.77},
      {"smiles": "COCC1CCCN(C(=O)c2ccccc2NCc2cccnc2)C1", "note": "(configuration not stated)", "cytotoxicity at 10 µM": 8.47},
      {"smiles": "CNC(=O)c1ccc(-c2ccccc2)n1C", "cytotoxicity at 10 µM": -1.6},
      {"smiles": "O=C(NCCN1CCOCC1)Nc1cc(F)ccc1-n1cccn1", "cytotoxicity at 10 µM": -14.9},
      {"smiles": "CNC(=O)C(CCSC)NC(=O)c1ccc2ccccc2n1", "note": "(configuration not stated)", "cytotoxicity at 10 µM": -1.35},
      {"smiles": "O=S(=O)(CC1CCCCC1)NCc1ccc(O)nc1", "cytotoxicity at 10 µM": 5.27},
      {"smiles": "CC(COCC(F)(F)F)NC(=O)c1ccc(-c2ccco2)[nH]c1=O", "note": "(configuration not stated)", "cytotoxicity at 10 µM": -20.1},
      {"smiles": "Cn1cc(NC(=O)Nc2ccccn2)cc(Cl)c1=O", "cytotoxicity at 10 µM": -7.82},
      {"smiles": "c1coc(-c2nnc(CN3CCCC(CN4CCCCCC4)C3)o2)c1", "note": "(configuration not stated)", "cytotoxicity at 10 µM": -10.5},
      {"smiles": "Cc1nc(C)n(CC2CCCN(Cc3nnc(C(C)(C)C)o3)C2)n1", "note": "(configuration not stated)", "cytotoxicity at 10 µM": -11},
      {"smiles": "CC(=O)NCC[C@H]1CC(C)(C)Oc2ccccc21", "cytotoxicity at 10 µM": -0.363},
      {"smiles": "C=C(C)COc1cccc(C(=O)N(CC)Cc2nccn2C)c1", "cytotoxicity at 10 µM": -4.69},
      {"smiles": "CCNC(=O)[C@@H]1C[C@@H](NC(=O)c2ccc(C)s2)CN1Cc1ccccn1", "cytotoxicity at 10 µM": -3.73},
      {"smiles": "CNc1ncc(CN(C)C(=O)c2cccc(CC3CCNCC3)c2)cn1", "cytotoxicity at 10 µM": -19.7},
      {"smiles": "NCCc1nc(N(Cc2nccs2)C2CC2)c2ccccc2n1", "cytotoxicity at 10 µM": -16.1},
      {"smiles": "Cn1cc(CN2CCCN(CCCc3ccccc3)CC2)cn1", "cytotoxicity at 10 µM": -50.8},
      {"smiles": "CC(c1cccc(-c2ncccc2C#N)c1)N(C)C", "note": "(configuration not stated)", "cytotoxicity at 10 µM": -5.4},
      {"smiles": "Cc1ccc(CN(CCN(C)C)C(=O)Nc2cc(C(N)=O)ccc2C)s1", "cytotoxicity at 10 µM": 13.1},
      {"smiles": "Cc1ccsc1CN(c1nc(CCN)nc2ccccc12)C1CC1", "cytotoxicity at 10 µM": 11.7},
      {"smiles": "COc1ccc(NC2CCCN(Cc3cnc(N(C)C)s3)C2)cc1OC", "note": "(configuration not stated)", "cytotoxicity at 10 µM": 3.46},
      {"smiles": "CC(C)=Cc1c(-c2ccccc2)ncn1CCS(C)(=O)=O", "cytotoxicity at 10 µM": -3.15},
      {"smiles": "Cc1ccc(-c2ccnc(NCC3(N(C)C)CCOCC3)n2)c(C)n1", "cytotoxicity at 10 µM": 13.1},
      {"smiles": "O=C1CC2(CCN(C(=O)c3ccc4c(c3)CCCO4)C2)C(=O)N1", "note": "(configuration not stated)", "cytotoxicity at 10 µM": 3.67},
      {"smiles": "Cc1cc(=O)[nH]c(-c2cccc(CN3CCCN4CCCC4C3)c2)n1", "note": "(configuration not stated)", "cytotoxicity at 10 µM": 1.46},
      {"smiles": "Cc1nc(N2CCN(C(=O)c3ccccc3)CC2)c2cnn(C)c2n1", "cytotoxicity at 10 µM": -11.5},
      {"smiles": "Cc1noc(CN(C)Cc2ccc3c(c2)OCO3)n1", "cytotoxicity at 10 µM": -13.2},
      {"smiles": "Cc1noc(C)c1CN1CCC(N(C)Cc2nnc(C3CC3)n2C)C1", "note": "(configuration not stated)", "cytotoxicity at 10 µM": -4.03},
      {"smiles": "Cc1nc(C)n(CC2CCCN(Cc3ccc(F)cc3C#N)C2)n1", "note": "(configuration not stated)", "cytotoxicity at 10 µM": -10.8},
      {"smiles": "N#Cc1ccc(CCC(=O)N2CCCC(n3cncn3)C2)cc1", "note": "(configuration not stated)", "cytotoxicity at 10 µM": -7.79},
      {"smiles": "Cc1nsc2ncc(C(=O)N3CCCC3c3cnn(C)c3)cc12", "note": "(configuration not stated)", "cytotoxicity at 10 µM": -1.8},
      {"smiles": "Cn1cc(C(=O)N2CCCC2c2noc(C3CC3)n2)c2ccccc21", "note": "(configuration not stated)", "cytotoxicity at 10 µM": -0.249},
      {"smiles": "CN1C(=O)Cc2cc(-c3csc(CCN4CCOC4=O)n3)ccc21", "cytotoxicity at 10 µM": -11.5},
      {"smiles": "CC(c1cc(F)ccc1F)N1CCN(Cc2nccn2C)CC1", "note": "(configuration not stated)", "cytotoxicity at 10 µM": -15.6},
      {"smiles": "Cc1nn2cccnc2c1C(=O)N1CCCC(n2cccn2)C1", "note": "(configuration not stated)", "cytotoxicity at 10 µM": -35.9},
      {"smiles": "O=C(Cc1ccc2c(c1)OCCO2)NCc1ccc(-n2cncn2)nc1", "cytotoxicity at 10 µM": -20.5},
      {"smiles": "OC(CN1CCCCCCC1)c1ccc(OC(F)(F)F)cc1", "note": "(configuration not stated)", "cytotoxicity at 10 µM": -11.2},
      {"smiles": "CCc1ccc(C(=O)N2CCN(c3nc(C)cc(OC)n3)CC2)o1", "cytotoxicity at 10 µM": -18.7},
      {"smiles": "Cc1nc(C)n(C2CCCN(C(=O)Cc3n[nH]c4ccccc34)C2)n1", "note": "(configuration not stated)", "cytotoxicity at 10 µM": -11.7},
      {"smiles": "CCn1cnnc1C1CCN(C(=O)c2ccc(C(=O)OC)s2)CC1", "cytotoxicity at 10 µM": -8.16},
      {"smiles": "Cc1ccc(Cl)cc1N1CCC(CNC(=O)CCn2ccnn2)C1", "note": "(configuration not stated)", "cytotoxicity at 10 µM": -5.72},
      {"smiles": "CCc1nc(CC(=O)N2CCn3c(nnc3C(C)C)C2)cs1", "cytotoxicity at 10 µM": -6.72},
      {"smiles": "CCc1cc(C(F)(F)F)n2nc(C3CCCN3C3CCSCC3)cc2n1", "note": "(configuration not stated)", "cytotoxicity at 10 µM": 3.81},
      {"smiles": "NCC(=O)N1CCCC(c2ccnc(Nc3cnccn3)n2)C1", "note": "(configuration not stated)", "cytotoxicity at 10 µM": 2.66},
      {"smiles": "NCC1CCCCN1C(=O)Cc1cccc(Cl)c1", "note": "(configuration not stated)", "cytotoxicity at 10 µM": -5.36},
      {"smiles": "CCOCC1CN(C(=O)c2cccn2C)Cc2cnn(CC3CC3)c21", "note": "(configuration not stated)", "cytotoxicity at 10 µM": 8.37},
      {"smiles": "CN(C)C(=O)CN1C[C@H]2CC[C@@H](C1)N(Cc1ccc(Cl)cc1Cl)C2", "cytotoxicity at 10 µM": -10.2}
    ]}
  ]
}
